# Experimental data taken from PubChem BioAssay.
# Values without a mark were called inactive. Results filed as inconclusive are left out. Activity calls are given as the source filed them.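 Rule for the calls, unless noted: active = RAM network inhibition above 8.4% in each of two replicates, 3 SD over the compound average; inconclusive = above 8.4% inhibition in only one replicate; inactive = 8.4% inhibition or less in each replicate.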
# Tests used:
# [1] = S. cerevisiae growth inhibition in permissive medium (OD615), pilot counter-assay for S. cerevisiae lifespan shortening project, permissive growth control (AID 705;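 active = growth inhibition above 25% in both replicates, a cutoff set 3 SD above the mean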); details: OD615, 24 h, at 10 µM, active compounds read high
# In short: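 System: engineered DeaD yeast; Medium: permissive raffinose/galactose medium; Compound dosing: 10 µM single dose, 0.25% DMSO; Incubation: 4 h cell pre-growth, 24 h exposure at 30 °C; Technique: OD at 615 nm; Evaluation: growth inhibition from lowered OD615 after 24 h.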
# [2] = S. cerevisiae growth inhibition in restrictive medium, OD615, pilot screen, restrictive growth control, yeast lifespan reduction project (AID 706;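 active = growth inhibition above a set limit, 3 SD over mean compound inhibition, in both replicates, cut at about 43% in these data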;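 note: modified DeaD lifespan yeast strain shifted to restrictive glucose medium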); details: OD615, 48 h, at 10 µM, active compounds read high
# In short: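 Material: modified S. cerevisiae; buffer or medium: CSMM-D glucose medium; doses: one concentration, 10 µM final, 0.25% DMSO; incubation: 48 h compound exposure at 30 °C; detection: optical density at 615 nm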
# [3] = doxorubicin toxicity protection in MRP-1 cells – H69AR cells, CellTiter-Glo, duplicate, MRP-1 activator project, pilot screen (AID 807;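 active = viability increase at or above a cutoff of the median across tested compounds plus 3 SD, cut at about 8.5% in these data, passing the limit was not always enough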;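 note: compound pretreatment 18-22 h then 72 h combined with doxorubicin; 0% = doxorubicin alone and 100% = vehicle without doxorubicin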); details: H69AR viability with doxorubicin, CellTiter-Glo luminescence; at 10 µM; active compounds read high
# [4] = viability of HCT116 without oncogenic beta-catenin – human colon tumor cells, pilot screen (AID 823;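 active = cell viability at or below a set limit in both duplicate runs, the limit being the all-compound median minus 4 SD, cut at about 23% in these data, passing the limit was not always enough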;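 note: 0% = wells killed by 20 µM Hyamine and 100% = untreated DMSO cell wells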); details: HCT116 beta-catenin knockout viability, CellTiter-Glo, 60 h; at 10 µM; active compounds read low
# [5] = viability of PTEN-null HCT116 cells – cell-based, HCT116 clonal line, CellTiter-Glo, pilot screen (AID 824;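 active = viability at or below 27.92% in each of two runs, the all-compound median minus 4 SD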;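 note: 0% = 20 µM Hyamine control and 100% = vehicle cell control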); details: HCT116 PTEN-deleted viability, 60 h, at 10 µM, active compounds read low
# [6] = RAM pathway blockade in budding yeast – dse1pr::URA3 reporter, 5-FOA selection, pilot screen (AID 869;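 active = inhibition over a set limit, the all-compound mean plus 3 SD, in both replicate runs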;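 note: 0% = DMSO wells with no growth and 100% = 10 µM 1-NA-PP1 with full growth; RAM network block rescues cells from 5-FOA so hits raise OD615 growth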); details: S. cerevisiae dse1pr::URA3 5-FOA growth, OD615, 2 d; at 10 µM; active compounds read high; strain carries analog-sensitive mutant Cbk1 kinase
# [7] = RAM signaling pathway blockade in yeast – S. cerevisiae, Pdr1DBD-CYC8 efflux-inhibited sensitized strain, primary screen (AID 1298);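 note: 0% = DMSO untreated cells without growth and 100% = 10 µM 1-NA-PP1 full growth; higher means more yeast growth rescued from 5-FOA killing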; details: S. cerevisiae cbk1-as DSE1-URA3 strain, 5-FOA growth OD615, 2 d; at 50 µM; active compounds read high
Compound,growth inhibition [1] [%],growth inhibition [2] [%],viability increase [3] [%],viability [4] [%],viability [5] [%],inhibition [6] [%],RAM network inhibition [7]
Fc1ccccc1COc1cccc(/C=N/n2cnnc2)c1,2.62,11.6,0.12,96.2,84.9,0.35,0.15%
O=C(NCC1CCCO1)c1ccc2c(c1)N(Cc1ccccc1)C(=O)CS2=O (stereo unspecified),-1.31,8.91,-0.66,91.2,88.3,1.06,0.78%
CCSc1nnc2c(n1)[nH]c1c(C)cccc12,-6.89,-1.28,-5.1,47.9,65.5,4,4.68%
COC(=O)C1=C(C)NC(=O)NC1c1cn(-c2ccccc2)nc1-c1cccs1 (stereo unspecified),1.5,7.83,-1.94,85.6,82.4,2.37,5.72%
COc1ccc(NC(C)=O)c2nc(C)c(C)nc12,7.39,-2.71,-3.32,98,93.9,1.17,1.29%
O=C(NC1CCCCC1)C(c1ccccc1)N1CCCC1 (stereo unspecified),1.67,-3.42,-1.59,96.6,97.7,1.43,5.5%
CC(=O)c1cccc(NC(=O)N2CCCC2C(=O)NCc2ccccc2)c1 (stereo unspecified),-6.55,-11.5,-1.13,104,100,0.87,1.46%
COc1cc(NS(=O)(=O)c2ccc3c(c2)oc(=O)n3C)cc(OC)c1OC,-3.74,0.425,-4.97,41.9,35.5,-0.355,2.41%
Cn1c(=O)c2c(nc(CN3CCN(Cc4ccccc4)CC3)n2Cc2ccccc2)n(C)c1=O,-6.72,-11.8,-0.85,85.6,88,2.02,-0.01%
Cc1cc(NC(=O)COC(=O)c2ccc(F)c(S(=O)(=O)N3CCOCC3)c2)no1,-13.5,-21.9,-1.16,103,96.8,1.03,3.16%
Cc1occc1C(=O)Nc1nnc(-c2ccncc2)s1,4.81,5.91,-0.28,100,104,0.705,-1.3%
Cc1cccc(CN2CCN(CC(=O)NCc3ccc(F)cc3)C2=O)c1,-2.2,-1.6,0.82,104,104,0.03,3.27%
Cc1ccccc1OCc1nc(-c2ccc(-n3cccc3)cc2)no1,-22.8,-18.9,-0.53,81.3,84,2,5.61%
COc1ccc(N2C(=O)C3CCCN3C2c2ccccc2)cc1 (stereo unspecified),4.01,-9.51,-0.65,102,101,1.87,-0.32%
O=C(CCSc1ccccc1)Nc1nnc(-c2ccccc2)o1,-0.38,3.81,-3.73,98.9,103,0.27,2.5%
CCOC(=O)c1sc(NC(=O)c2cc(S(=O)(=O)N3CCOCC3)ccc2C)nc1C,-4.69,-10.3,-2.11,92.3,86.6,0.57,6.77%
COc1ccc(OC)c2c1sc(=NC(=O)CN1C(=O)CCC1=O)n2C,-3.75,5.91,-1.92,92.7,87.4,1.16,2.41%
COCN(C#N)c1nc(OC)nc(OC)n1,0.79,7.01,2.98,103,104,-0.1,2.34%
CCn1c(SCC(=O)Nc2cccc(F)c2)nc2c(c1=O)SC(C)C2 (stereo unspecified),-11.8,-1.47,-0.53,94.8,86.8,1.57,4.64%
O=C(CN1CCN(CC(=O)Nc2ccccn2)CC1)Nc1ccccn1,-2.54,-0.335,-0.95,98.6,97.6,0.705,6.03%
Cc1ccc(F)cc1NC(=O)c1c(-c2ccccc2)noc1C,-10.2,-26.1,-2.01,78.8,72.9,0.015,2.22%
Cc1ccc(C(=O)NCCn2cc(SCC(=O)Nc3nnc(C)s3)c3ccccc32)cc1,5.58,24.1,2.91,62.5,81.3,1.07,0.63%
COc1ccc(-c2cn3c(C)c(C(=O)N4CCN(c5ccccc5F)CC4)sc3n2)cc1,2.91,-0.695,0.81,78.9,78,2.13,18.2% (active)
N#CC1=C(N)C(C#N)(C#N)C2(C(=O)Nc3ccccc32)C2CCCC=C12 (stereo unspecified),5.05,-12.2,-4.96,91.5,82.6,0.71,0.83%

Compound,growth inhibition [1] [%],growth inhibition [2] [%],viability increase [3] [%],viability [4] [%],viability [5] [%],inhibition [6] [%],RAM network inhibition [7]
CCOC(=O)c1csc(NC(=O)C(C)(C)C)n1,-6.04,-0.045,2.71,105,98.8,0.48,-1.57%
CC12C(=O)N(c3ccccn3)C(=O)C1C1C=CC2C1 (stereo unspecified),-13.3,-4.06,-0.78,96.6,92,1.26,1.11%
COc1cccc(NC(=O)CN2C(=O)COc3ccc(Cl)cc32)c1,-12.2,-17.7,-0.8,90,84.7,0.405,0.31%
CC(Oc1ccc(Cl)cc1Cl)C(=O)NCCCN1CCOCC1 (stereo unspecified),-8.88,-10.2,0.14,96,95,-0.36,0.47%
C=CCNc1nc2c(c(=O)n(C)c(=O)n2C)n1CC(=C)C,-1.17,2.97,-0.38,91.2,91.8,-0.15,1.58%
CSc1nc2sc3c(c2c(=O)n1C)CCCC3,7.93,8.89,-0.98,99.9,94.7,0.695,3.94%
CC(c1ccccc1)C1C(C#N)=C(N)OC2=C1C(=O)CCC2 (stereo unspecified),-19,-12.4,-0.93,88,91.3,3.24,1.95%
O=C(Nc1ccc(Oc2ccc(NC(=O)C3CCCO3)cc2)cc1)C1CCCO1 (stereo unspecified),-2.75,-11,-5.07,85.7,96.7,3.62,-0.11%
Cc1noc(C(=O)N2CCN(c3ccc(F)cc3)CC2)c1Cl,-12.6,-16.4,1.26,105,101,2.11,9.11%
Cc1c(C(=O)N2CCC(C(N)=O)CC2)sc(N)c1C#N,-12.1,-8.07,-0.41,94.7,99.1,2.91,9.2%
C=CCn1c(=O)/c(=C/c2cc(OC)c(OC)c(OC)c2)s/c1=C(/C#N)c1nc2ccccc2n1C,-4.25,8.29,-3.61,46.3,50.9,3.67,4.52%
COc1ccc(CCNC(=O)c2c(O)c3c([nH]c2=O)CCCC3)cc1,-0.92,-15.2,-0.72,97.1,90,1.77,4.09%
c1ccc2c(c1)CCCN2c1nc2ccccc2n2cnnc12,-6.12,-9.76,-6.44,91.2,83.3,1.44,4.1%
CCN(CC)CCCN1C(=O)C(O)=C(C(=O)c2ccc(C)o2)C1c1cccs1 (stereo unspecified),0.37,-6.93,-4.04,97.5,96.2,2.01,2.8%
CC(C)n1c(NCc2cc(Cl)ccc2O)nc2ccccc21,-3.83,-7.78,-0.71,88.8,87.9,-0.06,1.06%
COc1ccc2[nH]cc(CCNC(=O)C3CCCNC3=O)c2c1 (stereo unspecified),-14.6,-16.5,-1.57,104,102,0.15,2.98%
CC1CCCC(NC(=O)CN(C)S(=O)(=O)c2cccc3cccnc23)C1C (stereo unspecified),-10.9,-18.7,-3.62,98.7,88.4,0.34,3.61%
O=c1cc(CSc2nnc(-c3ccccc3)o2)c2ccccc2[nH]1,-4.87,-3.43,0.91,99.2,102,2.32,6.08%
CC1CN(S(=O)(=O)c2ccc(C(=O)Nc3sc4c(c3C(N)=O)CCN(C)C4)cc2)CC(C)O1 (stereo unspecified),-6.76,-7.93,-0.69,91.9,97.7,1.35,5.2%
CCCCC(=O)Nc1ccc2c(c1)C(=O)NC2=O,-2.94,-3.99,0.07,101,94.5,2.62,2.45%
CCC1Oc2nc(SC)nnc2-c2ccccc2N1C(=O)c1ccccc1 (stereo unspecified),-2.41,-2.26,-5.16,70.6,58.1,1.03,3.93%
Cc1cc(C)c2c(N)c(C(=O)Nc3nccs3)sc2n1,0.355,16.4,-5.52,87.8,90.5,2,-0.11%
Cc1cc(-n2nc(C)cc2C)nc(NS(=O)(=O)c2ccccc2)n1,-11.4,-20.8,-2.09,94.8,94.3,2.98,4.2%
CC(C)(C)c1ccc(OCC(O)CS(=O)(=O)c2ccccn2)cc1 (stereo unspecified),-20.8,-19.1,-0.66,97.8,94.5,-0.5,4.16%
